Source: ChEMBL document CHEMBL1140479, “NO donors. Part 16: investigations on structure-activity relationships of organic mononitrates reveal 2-nitrooxyethylammoniumnitrate as a high potent vasodilator” (Bioorg Med Chem Lett, 2007)

Test: Vasodilatory effect in pig pulmonary artery assessed as inhibition of PGF2-alpha-induced contraction
Type: functional, tissue-based, Sus scrofa
Details: for pD2: Sus scrofa
Procedure, shortened: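 Porcine lungs from slaughterhouse; small pulmonary artery branches cut into rings (2–3 mm long, 1.5–2 mm diameter), tension measured in organ baths. Rings precontracted with PGF2α; test compounds added cumulatively at contraction plateau (up to 1 mM), DMSO as solvent. Endothelium checked by 10 nM bradykinin relaxation; denuded rings by gentle rubbing, pretreated with 0.2 mM L-NAME. Potency expressed as pD2.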

Compound	EC50 [µM]	pD2
COC(=O)CCO[N+](=O)[O-]	1.03	5.99
O=[N+]([O-])OCC(CO)(CO)CO [PENTAERYTHRITYL MONONITRATE]	72.5	4.14
O=[N+]([O-])O[C@H]1CO[C@H]2[C@@H]1OC[C@H]2O[N+](=O)[O-] [ISOSORBIDE DINITRATE]	0.424	6.37
CC(C)(CO[N+](=O)[O-])C(=O)O	14.7	4.83
NCCO[N+](=O)[O-] [AMINOETHYL NITRATE]	0.0315	7.5
O=[N+]([O-])OCCS(=O)(=O)O	33.5	4.48
O=[N+]([O-])OC1COC2C(O)COC12 (stereo unspecified)	33.2	4.48
O=C(O)CCO[N+](=O)[O-]	9.56	5.02
O=[N+]([O-])OCc1ccccc1	0.412	6.34
CCCCO[N+](=O)[O-]	141	3.85
CC(O[N+](=O)[O-])C(=O)c1ccccc1 (stereo unspecified)	1.54	5.81
O=[N+]([O-])OCC(CO[N+](=O)[O-])O[N+](=O)[O-] [NITROGLYCERIN]	0.0356	7.44
CC(C)CO[N+](=O)[O-]	87.7	4.01
